Data: paper PMC6982609 (Nature chemical biology, 2019)

Experiments:
[1] = tested on: TNBC cells; assay: Growth inhibition of TNBC cells by EZH2 inhibitors; type: cell-based
[2] = tested on: EZH2; conditions: read-out: IC50 for EZH2; cited from earlier work
[3] = tested on: MDA-MB-468 cells; assay: Live-cell imaging proliferation/cell death assay with ER-stress inducer; type: cell-based
Outline: (§1)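 Cells (1 to 3 × 10^3 per well) were seeded in 96-well plates in duplicate and dosed at the indicated concentrations. Plates were imaged in an IncuCyte live-cell system inside a 37 °C, 5% CO2 incubator. Confluence was derived from phase-contrast images. For cell death, medium contained 1.5 μM DRAQ7, and red-fluorescent dead-cell counts were recorded by automated fluorescence microscopy.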

[4] = tested on: MDA-MB-231 cells; assay: as above; type: cell-based
Outline: as §1

## COc1cc(C)[nH]c(=O)c1CNC(=O)c1c(C)n([C@H](C)C2CCN(CC(F)(F)F)CC2)c2ccccc12 [CPI-1205, (R)-N-((4-methoxy-6-methyl-2-oxo-1,2-dihydropyridin-3-yl)methyl)-2-methyl-1-(1-(1-(2,2,2-trifluoroethyl)piperidin-4-yl)ethyl)-1H-indole-3-carboxamide]
[1]
  growth inhibition and apoptosis induction in TNBC cells: failed to inhibit growth

## CCCc1cc(C)[nH]c(=O)c1CNC(=O)c1cc(-c2ccc(N3CCN(C(=O)CCOCCOCCOCCOCCOCCOCCOCCOCCOCCOCCOCCOCCNC(=O)CCCC[C@@H]4SC[C@@H]5NC(=O)N[C@@H]54)CC3)nc2)cc2c1cnn2C(C)C [UNC2399]
[2]
  IC50: 17 nM

## tunicamycin
[3]
  induction of cell death: effectively induced cell death
[4]
  induction of cell death: not in MDA-MB-231 cells

## CC[C@H](C)n1cc(C)c2c(C(=O)NCc3c(C)cc(C)[nH]c3=O)cc(-c3ccc(N4CCNCC4)nc3)cc21 [GSK126]
[1]
  growth inhibition and apoptosis induction in TNBC cells: failed to inhibit growth
